Measurements: ChEMBL document CHEMBL4359878, “Discovery of 4-piperazinyl-2-aminopyrimidine derivatives as dual inhibitors of JAK2 and FLT3” (Eur J Med Chem, 2019)

Legend:
[1] = system: HEL; experiment: Antiproliferative activity against human HEL cells assessed as growth inhibition after 72 hrs by CCK-8 assay; assay type: functional
Method in brief: (§1)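 CCK-8 viability readout. Cells were cultured in RPMI 1640 with 10% FBS and 1% penicillin/streptomycin and seeded at 3000 (HEL), 5000 (MV4-11) or 3000 (HL60) cells/well. Increasing compound concentrations were applied for 72 h, then CCK-8 was added for a further 3 h and absorbance read at 450 nm. Inhibition = (1−A_sample/A_control)×100, normalized to DMSO controls. Value is the mean of three independent measurements, obtained by curve fitting.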

[2] = molecular target: T1, Tyrosine-protein kinase JAK2 (Homo sapiens, UniProt O60674); experiment: Inhibition of N-terminal His-tagged human JAK2 catalytic domain (826 to 1132 resiudes) expressed in baculovirus expression system at 100 nM using FAM-labeled peptide as substrate preincubated for 10 mins followed by substrate addition measured after 1 hr in presence of ATP by mobility shift assay relative to control
Method in brief: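 Single-concentration (100 nM) percent inhibition in the mobility-shift JAK2 assay. Enzyme was preincubated with compound for 10 min at room temperature in HEPES pH 7.5/Brij-35 buffer. FAM-peptide and ATP were then added and the reaction run for 1 h at 28 °C before EDTA stop. Inhibition = (max−conversion)/(max−min)×100. Each compound was tested at least twice and the values averaged.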

[3] = system: HL-60; experiment: Antiproliferative activity against human HL60 cells assessed as growth inhibition after 72 hrs by CCK-8 assay; assay type: functional; conditions: HL-60, 72 h; method in brief: as §1
[4] = molecular target: Receptor-type tyrosine-protein kinase FLT3 (Homo sapiens) (UniProt P36888); conditions: at 100 nM
[5] = system: MV4-11; experiment: Antiproliferative activity against human MV4-11 cells assessed as growth inhibition after 72 hrs by CCK-8 assay; assay type: functional; conditions: MV4-11, 72 h; method in brief: as §1
[6] = molecular target: T2, Receptor-type tyrosine-protein kinase FLT3 (Homo sapiens, UniProt P36888); experiment: Inhibition of N-terminal GST-tagged human FLT3 cytoplasmic domain (564 to 993 residues) expressed in baculovirus expression system musing FAM-labeled peptide as substrate preincubated for 10 mins followed by substrate addition measured after 1 hr in presence of ATP by mobility shift assay
T2 sequence (P36888 whole entry): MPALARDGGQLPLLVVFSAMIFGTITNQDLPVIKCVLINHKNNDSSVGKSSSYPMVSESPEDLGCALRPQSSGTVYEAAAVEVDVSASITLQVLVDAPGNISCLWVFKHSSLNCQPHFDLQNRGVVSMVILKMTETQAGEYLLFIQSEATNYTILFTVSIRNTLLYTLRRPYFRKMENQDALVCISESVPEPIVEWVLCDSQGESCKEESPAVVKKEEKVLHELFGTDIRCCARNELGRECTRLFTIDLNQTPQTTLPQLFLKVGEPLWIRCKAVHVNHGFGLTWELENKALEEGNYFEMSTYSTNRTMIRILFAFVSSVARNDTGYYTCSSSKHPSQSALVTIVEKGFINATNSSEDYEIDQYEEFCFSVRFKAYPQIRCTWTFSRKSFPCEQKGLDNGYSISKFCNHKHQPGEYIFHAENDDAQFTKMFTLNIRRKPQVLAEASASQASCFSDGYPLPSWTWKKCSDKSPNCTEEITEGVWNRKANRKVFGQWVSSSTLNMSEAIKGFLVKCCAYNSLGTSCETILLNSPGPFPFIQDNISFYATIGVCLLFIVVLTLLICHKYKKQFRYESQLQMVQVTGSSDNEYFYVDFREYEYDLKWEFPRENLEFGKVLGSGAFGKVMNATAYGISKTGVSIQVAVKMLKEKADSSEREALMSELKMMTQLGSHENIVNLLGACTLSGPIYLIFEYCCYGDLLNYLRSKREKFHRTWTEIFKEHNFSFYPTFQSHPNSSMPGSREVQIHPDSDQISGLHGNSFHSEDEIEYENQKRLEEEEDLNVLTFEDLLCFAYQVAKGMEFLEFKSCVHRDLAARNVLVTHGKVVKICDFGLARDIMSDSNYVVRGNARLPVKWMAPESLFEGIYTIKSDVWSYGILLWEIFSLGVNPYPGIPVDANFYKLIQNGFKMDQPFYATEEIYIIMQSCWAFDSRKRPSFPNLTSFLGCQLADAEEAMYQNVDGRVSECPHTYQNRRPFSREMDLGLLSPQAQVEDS
Method in brief: (§2)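 Caliper mobility-shift assay with recombinant kinase in 50 mM HEPES pH 7.5, 0.0015% Brij-35. Compound was diluted from DMSO and preincubated with enzyme for 10 min at room temperature. FAM-labeled peptide plus ATP was then added and the reaction run for 1 h at 28 °C. It was stopped with an EDTA (50 mM) buffer. Conversion gave percent inhibition relative to max/min controls, and IC50 came from a four-parameter Hill fit. Duplicate wells were used.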

[7] = molecular target: T1, Tyrosine-protein kinase JAK2; experiment: Inhibition of N-terminal His-tagged human JAK2 catalytic domain (826 to 1132 resiudes) expressed in baculovirus expression system using FAM-labeled peptide as substrate preincubated for 10 mins followed by substrate addition measured after 1 hr in presence of ATP by mobility shift assay; method in brief: as §2

T1 sequence (O60674 whole entry, the tested form may be a part): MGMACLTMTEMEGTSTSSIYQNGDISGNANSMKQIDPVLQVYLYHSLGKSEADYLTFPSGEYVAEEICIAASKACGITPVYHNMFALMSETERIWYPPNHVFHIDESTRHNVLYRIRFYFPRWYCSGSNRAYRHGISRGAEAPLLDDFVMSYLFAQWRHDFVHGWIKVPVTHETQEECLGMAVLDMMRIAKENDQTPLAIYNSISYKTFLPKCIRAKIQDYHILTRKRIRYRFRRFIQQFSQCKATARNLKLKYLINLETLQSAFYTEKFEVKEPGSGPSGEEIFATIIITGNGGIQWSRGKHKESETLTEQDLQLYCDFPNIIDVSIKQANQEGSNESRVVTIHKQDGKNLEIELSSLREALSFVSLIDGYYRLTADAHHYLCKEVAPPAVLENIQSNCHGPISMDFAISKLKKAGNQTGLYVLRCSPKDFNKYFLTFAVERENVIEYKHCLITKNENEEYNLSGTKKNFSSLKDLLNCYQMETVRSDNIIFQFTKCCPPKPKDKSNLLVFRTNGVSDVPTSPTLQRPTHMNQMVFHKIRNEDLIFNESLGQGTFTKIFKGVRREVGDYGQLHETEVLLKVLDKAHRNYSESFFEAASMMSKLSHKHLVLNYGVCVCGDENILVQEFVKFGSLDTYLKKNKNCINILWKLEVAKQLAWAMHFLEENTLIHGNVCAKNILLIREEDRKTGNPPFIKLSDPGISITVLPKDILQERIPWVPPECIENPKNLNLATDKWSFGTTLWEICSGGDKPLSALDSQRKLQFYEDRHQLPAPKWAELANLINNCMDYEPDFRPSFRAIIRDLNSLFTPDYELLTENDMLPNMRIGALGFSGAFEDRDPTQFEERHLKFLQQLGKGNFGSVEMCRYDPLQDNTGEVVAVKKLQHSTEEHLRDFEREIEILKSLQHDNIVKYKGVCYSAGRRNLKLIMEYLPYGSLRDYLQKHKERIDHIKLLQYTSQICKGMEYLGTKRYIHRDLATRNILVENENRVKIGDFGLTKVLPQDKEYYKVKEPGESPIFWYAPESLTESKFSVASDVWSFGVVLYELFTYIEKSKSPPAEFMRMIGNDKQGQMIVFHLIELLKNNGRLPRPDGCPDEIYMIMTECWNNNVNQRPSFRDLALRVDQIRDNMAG

inhibition [2] [%]	GI50 [3] [µM]	inhibition [4] [%]	GI50 [5] [µM]	IC50 [6] [µM]	IC50 [7] [µM]	SMILES	GI50 [1] [µM]
60.7	29.4	83.2	11	0.013	0.065	CC(=O)c1ccc(NC(=O)N2CCN(c3ccnc(Nc4ccc(OCCCN5CCCC5)cc4)n3)CC2)cc1	3.3
53.7		27.8				O=C(Nc1ccccc1)N1CCN(c2ccnc(Nc3ccc(N4CCOCC4)cc3)n2)CC1	
59		82				NS(=O)(=O)c1ccc(NC(=O)N2CCN(c3ccnc(Nc4ccc(OCCN5CCCC5)cc4)n3)CC2)cc1	> 50
79.3		84.4				O=C(Nc1ccc([N+](=O)[O-])cc1)N1CCN(c2ccnc(Nc3ccc(N4CCOCC4)cc3)n2)CC1	
74		39.8				NC(=O)c1cccc(NC(=O)N2CCN(c3ccnc(Nc4ccc(N5CCOCC5)cc4)n3)CC2)c1	
86	> 50	79.7	> 50	0.03	0.0093	NS(=O)(=O)c1ccc(NC(=O)N2CCN(c3ccnc(Nc4ccc(N5CCOCC5)cc4)n3)CC2)cc1	> 50
86.3	> 50	81.1	> 50	0.021	0.011	NC(=O)c1ccc(NC(=O)N2CCN(c3ccnc(Nc4ccc(N5CCOCC5)cc4)n3)CC2)cc1	> 50
9.5		12.5				NC(=O)c1ccccc1NC(=O)N1CCN(c2ccnc(Nc3ccc(N4CCOCC4)cc3)n2)CC1	
53		74				NC(=O)c1ccc(NC(=O)N2CCN(c3ccnc(Nc4ccc(OCCN5CCCC5)cc4)n3)CC2)cc1	> 50
94.7						N#CCNC(=O)c1ccc(-c2ccnc(Nc3ccc(N4CCOCC4)cc3)n2)cc1	
53		54				CC(=O)c1ccc(NC(=O)N2CCN(c3ccnc(Nc4ccc(N5CCC(C)CC5)cc4)n3)CC2)cc1	26.4
2		3.3				CC(=O)c1cccc(NC(=O)N2CCN(c3ccnc(Nc4ccc(N5CCOCC5)cc4)n3)CC2)c1	
68.1		35.8				CNC(=O)c1ccc(NC(=O)N2CCN(c3ccnc(Nc4ccc(N5CCOCC5)cc4)n3)CC2)cc1	
73.9	> 50	77.6	17.8	0.04	0.0298	CC(=O)c1ccc(NC(=O)N2CCN(c3ccnc(Nc4ccc(N5CCSCC5)cc4)n3)CC2)cc1	4.7
48.7		21.7				COc1ccc(NC(=O)N2CCN(c3ccnc(Nc4ccc(N5CCOCC5)cc4)n3)CC2)cc1	
61.7		70.6				CC(=O)c1ccc(NC(=O)N2CCN(c3ccnc(Nc4ccc(OCCN5CCOCC5)cc4)n3)CC2)cc1	8.9
41.2		0				CCN(CC)c1ccc(NC(=O)N2CCN(c3ccnc(Nc4ccc(N5CCOCC5)cc4)n3)CC2)cc1	
75.8		53.9				CS(=O)(=O)c1ccc(NC(=O)N2CCN(c3ccnc(Nc4ccc(N5CCOCC5)cc4)n3)CC2)cc1	

inhibition [2] [%]	GI50 [3] [µM]	inhibition [4] [%]	GI50 [5] [µM]	IC50 [6] [µM]	IC50 [7] [µM]	SMILES	GI50 [1] [µM]
40.6		33.1				COC(=O)CNC(=O)c1ccc(NC(=O)N2CCN(c3ccnc(Nc4ccc(N5CCOCC5)cc4)n3)CC2)cc1	
35.2		36.5				O=C(Nc1cccc(C(F)(F)F)c1)N1CCN(c2ccnc(Nc3ccc(N4CCOCC4)cc3)n2)CC1	
20		17.2				O=C(Nc1ccc(C(=O)N2CCOCC2)cc1)N1CCN(c2ccnc(Nc3ccc(N4CCOCC4)cc3)n2)CC1	
84		85				CN1CCN(c2ccc(Nc3nccc(N4CCN(C(=O)Nc5ccc(C(N)=O)cc5)CC4)n3)cc2)CC1	> 50
78		70.8				N#Cc1ccc(NC(=O)N2CCN(c3ccnc(Nc4ccc(N5CCOCC5)cc4)n3)CC2)cc1	
53.3		27.4				CCc1ccc(NC(=O)N2CCN(c3ccnc(Nc4ccc(N5CCOCC5)cc4)n3)CC2)cc1	
35.2		36.5				O=C(Nc1ccc(C(F)(F)F)cc1)N1CCN(c2ccnc(Nc3ccc(N4CCOCC4)cc3)n2)CC1	
76		86				CN1CCN(c2ccc(Nc3nccc(N4CCN(C(=O)Nc5ccc(S(N)(=O)=O)cc5)CC4)n3)cc2)CC1	> 50
92	1.4		1.6			C1=N/C2=N/c3ccc(OCCN4CCCC4)c(c3)COC/C=C/COCc3cccc(c3)C(=C1)N2 [PACRITINIB]	1.1
21.8		15				O=C(Nc1ccccc1C(F)(F)F)N1CCN(c2ccnc(Nc3ccc(N4CCOCC4)cc3)n2)CC1	
64.4		62.8				COC(=O)c1ccc(NC(=O)N2CCN(c3ccnc(Nc4ccc(N5CCOCC5)cc4)n3)CC2)cc1	
45		69				CC(=O)c1ccc(NC(=O)N2CCN(c3ccnc(Nc4ccc(OCCN5CCCC5)cc4)n3)CC2)cc1	30.3
18.9		13.8				CC(=O)c1ccccc1NC(=O)N1CCN(c2ccnc(Nc3ccc(N4CCOCC4)cc3)n2)CC1	
80.8	46.4	87.5	32	0.012	0.0138	CC(=O)c1ccc(NC(=O)N2CCN(c3ccnc(Nc4ccc(N5CCN(C)CC5)cc4)n3)CC2)cc1	14.1
8.1		15.9				N#Cc1cccc(NC(=O)N2CCN(c3ccnc(Nc4ccc(N5CCOCC5)cc4)n3)CC2)c1	
11.1		22.9				CC(C)Oc1ccc(NC(=O)N2CCN(c3ccnc(Nc4ccc(N5CCOCC5)cc4)n3)CC2)cc1	
54.8		27.8				O=C(Nc1ccc(F)cc1)N1CCN(c2ccnc(Nc3ccc(N4CCOCC4)cc3)n2)CC1	
60.9		70.9				CC(=O)c1ccc(NC(=O)N2CCN(c3ccnc(Nc4ccc(OCCCN5CCOCC5)cc4)n3)CC2)cc1	10.7
